The values that follow come from ChEMBL document CHEMBL1140934, “Structure-activity relationships of antitubercular nitroimidazoles. 2. Determinants of aerobic activity and quantitative structure-activity relationships” (2009).

In test [1] the test system is Mycobacterium tuberculosis. Nature of the test: Antimycobacterial activity against wild type Mycobacterium tuberculosis H37Rv ATCC 27294 after 2 weeks. The test is classed as functional. The following applies: 336 h. In short, it runs like this:
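M. tuberculosis H37Rv was grown in 7H9 with 0.05% Tween 80, 0.2% glycerol and ADC to OD650 0.2, then diluted 1:1000. It was added to 2-fold serial drug dilutions in the same medium (11 dilutions, 200 µM to 0.19 µM). Plates were incubated 2 weeks at 37°C and MIC99 read macroscopically. Three independent determinations.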

Test [2] deals with Mycobacterium tuberculosis. Kind of test: Ratio of Kcat/Km for Mycobacterium tuberculosis F420-dependent nitroreductase by Michaelis-Menten equation. In short, it runs like this:
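Buffer was 200 mM Tris pH 8.0 with 0.01% Triton X-100 and 20 µM H2F420. H2F420 was made with recombinant Mtb FGD1, which was then heat-inactivated (65°C, 10 min) and removed by ultrafiltration. F420 came from M. smegmatis.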

The test system of test [3] is Mycobacterium tuberculosis. Nature of the test: Antimycobacterial activity against wild type Mycobacterium tuberculosis H37Rv NRP-2 stage after 3 weeks under anaerobic condition. Type of test: functional. The following applies: 504 h. The procedure, abridged: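 H37Rv was anaerobically adapted from OD650 0.005 in glycerol-free Dubos broth, in sealed stirred tubes (head-space ratio 0.5) for 3 weeks at 37°C. Cultures were dispensed in an anaerobic chamber onto drug (2% DMSO final) and held anaerobically 7 days at 37°C. Cells were washed, 2-fold diluted and spotted on 7H11 agar for 3 weeks. MAC: 90% reduction in visible growth. Isoniazid and metronidazole controls; CFU counts corroborated.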

In brackets after ≈: the same amount, converted by molar mass.

`O=[N+]([O-])c1cn2c(n1)OC[C@@H](NCc1ccc(OCc3ccccc3)cc1)C2`: in test [1], the MIC (usually the lowest concentration that inhibits growth of the organism) worked out at 0.15 µM (≈ 0.0571 µg/mL). The kcat/Km (usually the second-order rate constant that governs catalysis at low substrate concentration) in test [2] was determined as 3450 M⁻¹ s⁻¹. Also, the MBC (in general, the lowest tested concentration that kills the bacteria rather than only halting them) in test [3] stood at 6.25 µM (≈ 2.38 µg/mL).

For `O=C(COc1ccc(OC(F)(F)F)cc1)N[C@@H]1COc2nc([N+](=O)[O-])cn2C1`, the MIC in test [1] turned out to be 0.05 µM (≈ 0.0201 µg/mL). For the same compound, the kcat/Km in test [2] was 283 M⁻¹ s⁻¹. This compound also displayed an MBC in test [3] of 62.5 µM (≈ 25.1 µg/mL).

In turn, `O=[N+]([O-])c1cn2c(n1)OC[C@@H](NCCc1ccc(OC(F)(F)F)cc1)C2` returned an MIC in test [1] of 0.16 µM (≈ 0.0596 µg/mL). The kcat/Km in test [2] stood at 1830 M⁻¹ s⁻¹. The compound further gave an MBC in test [3] of 6.25 µM (≈ 2.33 µg/mL).

In turn, `O=[N+]([O-])c1cn2c(n1)OC[C@@H](NCc1ccc(OC(F)(F)F)cc1)C2` had an MIC in test [1] of 0.31 µM (≈ 0.111 µg/mL). Besides, the kcat/Km in test [2] was 2870 M⁻¹ s⁻¹. Further, the MBC in test [3] amounted to 12.5 µM (≈ 4.48 µg/mL).

For the compound `O=[N+]([O-])c1cn2c(n1)SC[C@@H](OCc1ccc(OC(F)(F)F)cc1)C2`, the lowest concentration to inhibit growth in test [1] (MIC) was 0.8 µM (≈ 0.3 µg/mL). Moreover, the catalytic efficiency (kcat/Km) in test [2] turned out to be 2430 M⁻¹ s⁻¹. Besides, in test [3], the MBC is 25 µM (≈ 9.38 µg/mL).

With `O=[N+]([O-])c1cn2c(n1)OC[C@@H](NCCCCCc1ccc(OC(F)(F)F)cc1)C2`, the lowest concentration to inhibit growth in test [1] (MIC) was 0.078 µM (≈ 0.0323 µg/mL). Further, in test [2], the kcat/Km amounted to 15200 M⁻¹ s⁻¹. The MBC in test [3] worked out at 6.25 µM (≈ 2.59 µg/mL).

For the compound `O=CN1CC(OCc2ccc(OC(F)(F)F)cc2)Cn2cc([N+](=O)[O-])nc21` (single isomer, unassigned), the MIC in test [1] was determined as 3.2 µM (≈ 1.24 µg/mL). Moreover, in test [2], the kcat/Km stood at 1080 M⁻¹ s⁻¹. For the same compound, in test [3], the MBC was determined as 25 µM (≈ 9.66 µg/mL).

Turning to `O=[N+]([O-])c1cn2c(n1)OC[C@@H](NCc1ccc(OCc3ccc(OC(F)(F)F)cc3)cc1)C2`, the MIC in test [1] amounted to 0.16 µM (≈ 0.0743 µg/mL). Also, the specificity constant (kcat/Km) in test [2] is 1230 M⁻¹ s⁻¹. Also, the MBC in test [3] was determined as 1.56 µM (≈ 0.724 µg/mL).

`O=[N+]([O-])c1cn2c(n1)OC[C@@H](OCc1ccc(OC(F)(F)F)cc1)C2` [PRETOMANID]: the MIC in test [1] was 0.8 µM (≈ 0.287 µg/mL). Also, the kcat/Km in test [2] came to 2580 M⁻¹ s⁻¹. This compound gave an MBC in test [3] of 6.25 µM (≈ 2.25 µg/mL).

For `O=[N+]([O-])c1cn2c(n1)OC[C@@H](NCCCCc1ccc(OC(F)(F)F)cc1)C2`, in test [1], the MIC was 0.039 µM (≈ 0.0156 µg/mL). The catalytic efficiency (kcat/Km) in test [2] turned out to be 8570 M⁻¹ s⁻¹. This compound displayed an MBC in test [3] of 3.13 µM (≈ 1.25 µg/mL).

Compound `O=[N+]([O-])c1cn2c(n1)SC[C@H](OCc1ccc(OC(F)(F)F)cc1)C2` registered an MIC in test [1] of 50 µM (≈ 18.8 µg/mL). For the same compound, the MBC in test [3] is 50 µM (≈ 18.8 µg/mL).

`CC(=O)N1CC(OCc2ccc(OC(F)(F)F)cc2)Cn2cc([N+](=O)[O-])nc21` (single isomer, unassigned) gave an MIC in test [1] of 6.25 µM (≈ 2.5 µg/mL). In test [3], this compound registered an MBC of 31.2 µM (≈ 12.5 µg/mL).

`O=[N+]([O-])c1cn2c(n1)CC[C@@H](OCc1ccc(OC(F)(F)F)cc1)C2` displayed a minimum inhibitory concentration (MIC) in test [1] of 25 µM (≈ 8.93 µg/mL). For the same compound, the kcat/Km in test [2] was determined as 400 M⁻¹ s⁻¹. The same compound came in with an MBC in test [3] of 250 µM (≈ 89.3 µg/mL).

`O=[N+]([O-])c1cn2c(n1)OC[C@@H](NCc1ccc(OCc3ccc(F)cc3)cc1)C2`: in test [1], the MIC came out at 0.2 µM (≈ 0.0797 µg/mL). Also, in test [2], the kcat/Km amounted to 7530 M⁻¹ s⁻¹. For the same compound, the MBC in test [3] worked out at 2 µM (≈ 0.797 µg/mL).

Take `O=[N+]([O-])c1cn2c(n1)S(=O)(=O)C[C@@H](OCc1ccc(OC(F)(F)F)cc1)C2`: in test [1], the MIC is greater than 100 µM. Besides, the MBC in test [3] came out at 25 µM (≈ 10.2 µg/mL).

In test [1], `CCCCc1ccc(CN[C@@H]2COc3nc([N+](=O)[O-])cn3C2)cc1` displayed an MIC of 0.78 µM (≈ 0.258 µg/mL). For the same compound, the kcat/Km in test [2] stood at 900 M⁻¹ s⁻¹. In test [3], this compound had an MBC of 50 µM (≈ 16.5 µg/mL).

`CN1C[C@@H](OCc2ccc(OC(F)(F)F)cc2)Cn2cc([N+](=O)[O-])nc21` yielded an MIC in test [1] of 6.25 µM (≈ 2.33 µg/mL). Besides, the kcat/Km in test [2] is 1020 M⁻¹ s⁻¹. This compound also returned a minimum bactericidal concentration (MBC) in test [3] of no less than 100 µM.

`O=[N+]([O-])c1cn2c(n1)[S+]([O-])C[C@@H](OCc1ccc(OC(F)(F)F)cc1)C2` (stereo partly drawn) showed an MIC in test [1] greater than 100 µM. This compound showed an MBC in test [3] of 50 µM (≈ 19.6 µg/mL).

In test [1], `N[C@@H]1COc2nc([N+](=O)[O-])cn2C1` registered an MIC greater than 100 µM. Moreover, the MBC in test [3] is greater than 500 µM.

Regarding `O=[N+]([O-])c1cn2c(n1)OC[C@@H](NCCCc1ccc(OC(F)(F)F)cc1)C2`, 0.078 µM (≈ 0.0301 µg/mL) was the least that counted as inhibitory in test [1] (MIC). Besides, the kcat/Km in test [2] was determined as 5120 M⁻¹ s⁻¹. For the same compound, the MBC in test [3] is 3.12 µM (≈ 1.21 µg/mL).

As to `O=[N+]([O-])c1cn2c(n1)NC[C@@H](OCc1ccc(OC(F)(F)F)cc1)C2`, the MIC in test [1] amounted to 0.8 µM (≈ 0.287 µg/mL). Besides, the kcat/Km in test [2] was determined as 4050 M⁻¹ s⁻¹. In test [3], this compound had a minimum bactericidal concentration (MBC) of 125 µM (≈ 44.8 µg/mL).
